Shown are actives, neighbours in structure and some others; about 4% of the full set was active somewhere.
CHO parental Ca – signal in parental CHO cells, OX1R antagonist counter-screen; actives 0.63% (n = 330,000); inhibition, % at 5.6 µM; parental CHO-K1, ATP-induced calcium, Fluo-8 fluorescence; AID 463079;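 active = inhibition above that plate's mean sample inhibition plus 3 SD, cut at about 26% in these data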;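 note: 0% = ATP-challenged DMSO wells and 100% = DMSO wells without ATP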
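Measured by: calcium-sensitive Fluo-8 fluorescence / Test system: CHO parental line / Controls: ATP-challenged DMSO wells low, unchallenged DMSO wells high / Measure: % inhibition / Compound: single nominal dose of 5.6 µM per compound / Replicates: single well per compound, no replicates / Reagent: ATP as calcium-mobilizing challenge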
NTR1 agonist – agonists of human neurotensin receptor NTR1 | AID 493036 | actives 0.17% (n = 330,000) | activation, % at 20 µM | NTR1-U2OS beta-arrestin-GFP spot imaging, agonist mode | P30989;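 active = activation at or above 40% of the spot to cytoplasm intensity ratio, with at least 20 cells analyzed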;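 note: 0% = DMSO without peptide and 100% = 100 nM NTR1 peptide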
Target sequence (P30989 whole entry, looked up): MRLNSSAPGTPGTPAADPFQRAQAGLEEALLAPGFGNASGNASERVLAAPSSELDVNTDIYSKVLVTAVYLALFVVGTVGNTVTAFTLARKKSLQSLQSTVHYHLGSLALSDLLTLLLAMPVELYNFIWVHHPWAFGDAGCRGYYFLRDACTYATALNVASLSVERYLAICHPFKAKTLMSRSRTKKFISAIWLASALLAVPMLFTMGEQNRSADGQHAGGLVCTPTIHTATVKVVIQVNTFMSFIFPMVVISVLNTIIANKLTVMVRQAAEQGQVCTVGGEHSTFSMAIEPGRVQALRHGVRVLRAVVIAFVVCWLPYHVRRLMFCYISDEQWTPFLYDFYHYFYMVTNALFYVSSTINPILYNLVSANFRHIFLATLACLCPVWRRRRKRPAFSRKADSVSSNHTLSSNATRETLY
TAAR1 agonist – agonists of human TAAR1. Q96RJ0. CHO RD-HGA16 TAAR1, Fluo-8 calcium fluorescence; vehicle wells 0%, saturating PEA agonist 100%. activation, % at 3 µM. actives 0.99% (n = 360,000);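 active = activation above the mean activation of all test compounds in the run plus 3 SD, cut at about 38% in these data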
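System: CHO-derived RD-HGA16 cells with stable Gα16 and human TAAR1 / Times: 17-24 h plating, Fluo-8 75 min 37 °C, 30 min RT / Technique: calcium-sensitive Fluo-8 signal, excitation 470-495, emission 515-575 nm / Measure: % activation relative to PEA EC100 response / Benchmarks: DMSO and PEA EC100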
TAAR1 antag – human TAAR1 antagonism | Q96RJ0 | CHO RD-HGA16 TAAR1, Fluo-8 calcium fluorescence, antagonist | inhibition, % at 3 µM | actives 1.5% (n = 360,000) | AID 624466;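 active = inhibition above a per-plate cutoff, the mean inhibition of test compounds on that plate plus 3 SD, cut at about 49% in these data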;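 note: 0% = DMSO plus EC80 beta-PEA response and 100% = DMSO alone without agonist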
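test system = CHO RD-HGA16 cells bearing hTAAR1 | replication = singlicate | controls = DMSO-only wells and EC80 β-PEA-stimulated wells | reagent = EC80 β-phenethylamine stimulus | read-out basis = percent inhibition of PEA-evoked calcium signal, max/basal emission ratio | schedule = seeding 17-24 h prior, 75-min 37 °C, 30-min RT dye loading | signal = kinetic Fluo-8 calcium fluorescence measurement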
OX1R antag-1 – antagonists of human orexin 1 receptor; O43613; actives 0.43% (n = 330,000); inhibition, % at 5 µM; AID 434989; CHO/OX1R cells, Fluo-8 calcium fluorescence, orexin A;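 active = inhibition above its plate's threshold, mean inhibition of all tested compounds on the plate plus 3 SD, cut at about 37% in these data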;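 note: 0% = orexin A challenge wells and 100% = SB-334867-A antagonist wells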
OX1R antag-2 – OX1R (human) antagonism; O43613; OX1R-expressing cells, FRET antagonist read-out; inhibition, % at 6.6 µM; actives 1.8% (n = 330,000); in the data active = inhibition mostly above about 38%, no sharp cut-off; inactive = mostly below about 40%;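 note: 0% = agonist challenge alone and 100% = reference antagonist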
TAAR1 ag confirm – human TAAR1 agonism, confirmed | shares compounds with TAAR1 agonist | AID 651783 | activation, % at 3 µM | actives 82% (n = 2,400) | CHO RD-HGA16 TAAR1, Fluo-8 calcium fluorescence; scaled: DMSO 0%, maximal phenethylamine 100%;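 active = activation above a cutoff set at the run's mean compound activation plus 3 SD, cut at about 39% in these data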
Ga16 nonsel ag – counter-screen for TAAR1 agonists: nonselective agonists in parental cells. shares compounds with TAAR1 agonist. CHO-Ga16 parental, Fluo-8 calcium fluorescence; normalized to maximal ATP response, DMSO zero. activation, % at 3 µM. actives 50% (n = 2,400);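 active = activation above the run cutoff, the mean activation over all tested wells plus 3 SD, cut at about 12% in these data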;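 note: 0% = DMSO wells and 100% = maximal ATP response on the peak over basal ratio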
TAAR1 desens – counter-screen for human TAAR1 agonists: agonists that desensitize TAAR1 | inhibition, % at 3 µM | shares compounds with TAAR1 agonist | CHO RD-HGA16 hTAAR1, Fluo-8 calcium, beta-PEA response inhibition | AID 651951 | actives 46% (n = 2,400);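 active = inhibition above the run cutoff, the mean inhibition of all test compounds plus 3 SD, cut at about 49% in these data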;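 note: beta-PEA stimulus applied at its EC80; loss of beta-PEA calcium signal after compound pretreatment read as receptor desensitization; 0% = DMSO with beta-PEA at EC80 and 100% = DMSO alone without agonist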
Ga16 nonsel ant – counter-screen for TAAR1 agonists: nonselective Ga16 antagonists; AID 651952; shares compounds with TAAR1 agonist; inhibition, % at 3 µM; actives 39% (n = 2,400); CHO-Ga16 ATP-induced calcium, Fluo-8 fluorescence;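 active = inhibition above the plate's mean compound inhibition plus 3 SD, computed per plate, cut at about 22% in these data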;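 note: 0% = EC80 ATP with DMSO and 100% = DMSO wells without ATP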
* hit, by the source's call; . = not tested or not shown.

SMILES | CHO parental Ca | NTR1 agonist | TAAR1 agonist | TAAR1 antag | OX1R antag-1 | OX1R antag-2 | TAAR1 ag confirm | Ga16 nonsel ag | TAAR1 desens | Ga16 nonsel ant
Cc1ccc(O)c(NC(=O)C2CCCN2C(=O)OCc2ccccc2)c1 (stereo unspecified) | -23 | 1 | 3 | -9 | -21 | -5 | . | . | . | .
CCOC(=O)C(NCCc1ccccc1)(NC(=O)CC)C(F)(F)F (stereo unspecified) | -10 | 0 | 94* | 52* | 10 | 28 | 98* | 5 | 80* | -2
COc1ccc(NC(=O)CCc2nc(-c3ccccc3F)no2)cc1 | -12 | 2 | 48* | 15 | -2 | 24 | 67* | 8 | 44 | 20
O=c1oc(-c2ccc([N+](=O)[O-])cc2)nc2ccccc12 | -7 | -1 | -1 | 5 | 2 | 20 | . | . | . | .
CCc1cnc(Nc2nc(C(N)Cc3ccc(Cl)cc3)cs2)nc1 (stereo unspecified) | . | . | 51* | 29 | . | . | 70* | 32* | 41 | 28*
COc1ccc(-n2nnc3c(=O)n(Cc4ccccc4C)cnc32)cc1 | 0 | 0 | . | . | -5 | 9 | . | . | . | .
Cc1cc(C)nc(/N=C(\N)Nc2ccc(CC(=O)OC(C)C)cc2)n1 | 41* | 3 | 109* | 101* | 67* | 17 | 120* | 85* | 106* | 97*
COc1cc(OC)nc(Nc2nc(C(N)Cc3ccc(F)cc3)cs2)n1 (stereo unspecified) | . | . | 56* | 14 | . | . | 63* | 38* | 36 | 34*
CCN(CC)C(=O)Oc1nnc(SC(C)C)n1-c1ccc(Cl)c(Cl)c1 | -21 | 1 | 45* | 5 | -38 | 8 | 21 | 14* | 2 | 2
CC(C)(C)c1ccc(OCCCNCc2ccccc2)cc1 | -3 | 5 | 74* | -5 | -16 | 6 | 69* | 33* | 35 | 21
CCCC[C@@H]1CNCCN1CCc1cccc2ccccc12 | -10 | 3 | 66* | 75* | -27 | 3 | 70* | 6 | 87* | 17
CC(=O)c1sc2nc(-c3cccs3)cc(C(F)(F)F)c2c1N | 32 | 7 | 72* | 64* | 42* | 25 | 65* | 84* | 64* | 70*
CCN(C(=O)COC(=O)c1ccc(Br)o1)C1CCCCC1 | -11 | 0 | 8 | -8 | -9 | 19 | . | . | . | .
COc1cc(CNCCc2ccccc2)ccc1OCc1ccc(Cl)nc1 | -17 | -1 | 54* | 7 | -23 | 25 | 71* | 10 | 43 | 12
Cc1ccc(NC(=S)N2CCc3[nH]c4ccccc4c3C2)cc1 | 3 | 4 | 69* | 64* | -4 | 0 | 49* | 10 | 36 | 20
COc1cc(C(=O)NCCNc2nc3c(C)cccc3cc2C#N)cc(OC)c1OC | . | . | 2 | -16 | . | . | . | . | . | .
CCCN(CCC)C1CC(=O)N(Cc2ccccc2)C1=O (stereo unspecified) | 1 | 0 | 6 | -4 | -19 | 16 | . | . | . | .
NC(Cc1ccc(Cl)cc1)c1csc(Nc2ccc(-c3ccccc3)nn2)n1 (stereo unspecified) | . | . | 63* | 49* | . | . | 23 | 25* | 24 | 40*
CCOC(=O)C1=C[C@@H](C(C)(C)C)N(S(=O)(=O)c2ccc([N+](=O)[O-])cc2)[C@H]1c1ccccc1Cl | . | . | -1 | 2 | . | . | . | . | . | .
O=C(CSc1n[nH]c(-c2ccncc2)n1)Nc1ccc(Cl)c(Cl)c1 | 2 | 4 | 102* | 39 | -20 | 18 | 66* | 60* | 40 | 22*

Bioassay records (PubChem)
